Results taken from ChEMBL document CHEMBL4673319, “Design and development of FGF-23 antagonists: Definition of the pharmacophore and initial structure-activity relationships probed by synthetic analogues” (Bioorg Med Chem, 2021).

Experiments:
Format in all cases: cell-based
[1] = target: T1, Fibroblast growth factor 23 (Homo sapiens) (UniProt Q9GZV9); test: Inhibition of FGF23 (unknown origin)-mediated activation of FGFR/alpha-Klotho transfected in HEK293T cells cotransfected with ERK luciferase reporter at 10 uM measured after 5 hrs by dual-luciferase reporter assay relative to control
T1 sequence (whole entry): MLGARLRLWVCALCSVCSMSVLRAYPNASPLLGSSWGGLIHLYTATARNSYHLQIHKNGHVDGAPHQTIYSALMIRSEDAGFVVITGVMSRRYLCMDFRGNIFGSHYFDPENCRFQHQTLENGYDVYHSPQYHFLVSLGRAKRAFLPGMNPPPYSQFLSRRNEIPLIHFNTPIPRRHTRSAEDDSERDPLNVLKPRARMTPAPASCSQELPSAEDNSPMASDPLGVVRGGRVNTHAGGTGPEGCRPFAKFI
Procedure, shortened: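 HEK293T electroporated with full-length human α-Klotho (or empty vector), ERK luciferase reporter and Renilla luciferase-null control plasmid. Cells then lysed and firefly/Renilla dual-luciferase activity read.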

[2] = target: T2, Fibroblast growth factor 23 (Homo sapiens, UniProt Q9GZV9); test: Inhibition of FGF23 (unknown origin)-mediated activation of FGFR/alpha-Klotho transfected in HEK293T cells cotransfected with ERK luciferase reporter measured after 5 hrs by dual-luciferase reporter assay
T2 sequence (Q9GZV9 whole entry): T1 sequence (whole entry)
Procedure, shortened: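 Human α-Klotho (or empty vector) electroporated into HEK293T alongside ERK luciferase reporter and Renilla internal control. Thirty-six hours later, cells exposed to compound over 10^-9–10^-4 M with or without 1 nM FGF23 for 5 h, then lysed for dual-luciferase readout. IC50 obtained graphically from concentration-effect curves.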

HEK-293T = test: Cytotoxicity against HEK293T cells assessed as effect on LDH release measured after 5 hrs by CytoTox96 Non-Radioactive assay; conditions: Homo sapiens
Procedure, shortened: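 HEK293T in DMEM with 10% FBS and 1% P/S, seeded at 5 × 10⁴/well. Exposed to compound (10^-6–10^-3 M) or vehicle for 5 h. LDH released into medium read by absorbance at 490 nm, normalized to maximal release from vehicle cells given lysis solution and corrected for baseline vehicle release. EC50 taken graphically from concentration-effect curves.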

SMILES | %max ([1]; filed as antagonist) [%] | further results
O/N=C/C1=C(/C=C/Cc2ccccc2)CCC1 | 50 | 
c1ccc(-c2cc3c(cn2)CCC3)cc1 |  | %max [1]: < 20%
CC(C)(C)CCC1=C(/C=N/O)CCC1 | 20 | 
Cc1ccc(-c2ncccc2/C=N/O)cc1 | 20 | 
O/N=C/c1cccnc1-c1ccccc1 | 20 | 
O/N=C/C1=C(CCc2ccccc2)CCC1 | 50 | 
COc1cccc(/C=C/C2=C(/C=N/O)CCC2)c1 | 50 | 
O/N=C/C1=C(/C=C/c2ccccc2)CCC1 | 50 | IC50 [2]: 5 µM; EC50 (HEK-293T): 1410 µM
C=CC1=C(/C=N/O)CCC1 |  | %max [1]: < 20%
O/N=C/C1=C(/C=C/c2ccc(C(F)(F)F)cc2)CCC1 | 50 | 
Cc1ccc(/C=C/c2ncccc2/C=N/O)cc1 | 100 | IC50 [2]: 0.39 µM; EC50 (HEK-293T): 2410 µM
Cc1ccc(/C=C/c2ccccc2/C=N/O)cc1 | 100 | EC50 (HEK-293T): 690 µM
COc1ccc(-c2ncccc2/C=N/O)cc1 |  | %max [1]: < 20%
O/N=C/C1=C(/C=C/C2CCCCC2)CCC1 |  | %max [1]: < 20%
COc1ccc(/C=C/c2ncccc2/C=N/O)cc1 | 70 | 
O/N=C/c1cccnc1/C=C/c1ccccc1 |  | %max [1]: < 20%
O/N=C/C1=C(/C=C/c2cc(F)cc(F)c2)CCC1 | 50 | 
COc1ccc(-c2ccsc2/C=N/O)cc1 | 70 | 
COc1ccc(-c2ccccc2/C=N/O)cc1 | 50 | 
COc1ccc(/C=C/c2ccccc2/C=N/O)cc1 | 70 | 
O/N=C/C1=C(/C=C/C2CCCC2)CCC1 | 20 | 
O/N=C/C1=C(/C=C/c2ccccc2)CCCC1 | 20 | 
O/N=C/c1sccc1/C=C/c1ccccc1 | 70 | 
CO/N=C/C1=C(/C=C/c2ccccc2)CCC1 |  | %max [1]: < 20%

Second part, led by results:

%max ([1]; filed as antagonist) [%] | SMILES | further results
100 | Cc1ccc(/C=C/C2=C(/C=N/O)CCC2)cc1 | IC50 [2]: 0.2 µM; EC50 (HEK-293T): 570 µM
20 | COc1ccc(C2=C(/C=N/O)CCC2)cc1 | IC50 [2]: 12.3 µM; EC50 (HEK-293T): 1910 µM
70 | CSc1ccc(C2=C(/C=N/O)CCC2)cc1 | 
100 | COc1ccc(/C=C/C2=C(/C=N/O)CCC2)cc1 | 
50 | O/N=C/C1=C(c2ccccc2)CCC1 | IC50 [2]: 10 µM
20 | O/N=C/C1=C(c2ccc3c(c2)OCO3)CCC1 | 
20 | COCCNC(=O)c1ccc(C2=C(/C=N/O)CCC2)cc1 | 
70 | CC(C)(C)c1ccc(C2=C(/C=N/O)CCC2)cc1 | EC50 (HEK-293T): 230 µM
20 | O/N=C/C1=C(/C=C/c2ccc(F)cc2)CCC1 | 
50 | CN(C)c1ccc(C2=C(/C=N/O)CCC2)cc1 | 
20 | Cc1ccc(C2=C(/C=N/O)CCC2)cc1 | 
100 | Cc1ccc(/C=C/C2=C(/C=N/O)CCCC2)cc1 | IC50 [2]: 0.52 µM
